Measurements published in ChEMBL document CHEMBL5724801, “EUbOPEN Chemogenomics Library - Multiplex” (2024).
Where “and” joins values, the source holds several entries; their conditions need not be identical. Equal entries are not always repeated.

How the values were obtained:
[1] = tested on: U2OS; experiment: Multiplex assay against U2OS; format: toxicity, cell-based; conditions: human
Summary of the method: (§1)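 Phenotypes for tubulin, mitochondrial mass and membrane permeability are expressed as per cents of healthy-nucleus cells. Cells were stained live at seeding with Hoechst33342, BioTracker Green Microtubule Cytoskeleton Dye, MitoTracker Red and Annexin V Alexa Fluor 680, then imaged after compound addition on a CQ1 microscope at 37°C and 5% CO2. Machine-learning gating in CellPathfinder separated Hoechst high-intensity objects from normal cells, divided normal cells by nuclear state (healthy, pyknosed, fragmented) and divided pyknosed cells into mitotic or apoptotic.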

[2] = tested on: Fibroblast; experiment: Multiplex assay against human fibroblast; format: toxicity, cell-based; summary of the method: as §1
[3] = 12 h, 1 µM, compound concentration 1 uM
[4] = 12 h, 10 µM, compound concentration 10 uM
[5] = 24 h, 1 µM, compound concentration 1 uM
[6] = 24 h, 10 µM, compound concentration 10 uM
[7] = 48 h, 1 µM, compound concentration 1 uM
[8] = 48 h, 10 µM, compound concentration 10 uM

## N[C@](CC1c2ccccc2Oc2ccccc21)(C(=O)O)[C@H]1C[C@@H]1C(=O)O
[1]; [3]
  Population Apoptotic (%): 80% and 72%
  Population Fragmented Nuclei (%): 22% and 10%
  Population Healthy Nuclei (%): 67% and 79%
  Population Hoechst High Intensity Objects (%): 1%
  Population Membrane Permeable-Phenotype (%): 6% and 1%
  Population Mitochondria Different-Phenotype (%): 2% and 8%
  Population Mitotic Cells (%): 20% and 27%
  Population Normal (%): 98%
  Population Pyknosed Nuclei (%): 9%
  Population Tubulin-Different-Phenotype (%): 4% and 3%
  Total Cell Count: 218 and 114
[1]; [4]
  Population Apoptotic (%): 84% and 83%
  Population Fragmented Nuclei (%): 18% and 19%
  Population Healthy Nuclei (%): 72% and 76%
  Population Hoechst High Intensity Objects (%): 3% and 0%
  Population Membrane Permeable-Phenotype (%): 5% and 7%
  Population Mitochondria Different-Phenotype (%): 3% and 0%
  Population Mitotic Cells (%): 16%
  Population Normal (%): 96% and 100%
  Population Pyknosed Nuclei (%): 8% and 4%
  Population Tubulin-Different-Phenotype (%): 2%
  Total Cell Count: 295 and 141
[1]; [5]
  Population Apoptotic (%): 78% and 63%
  Population Fragmented Nuclei (%): 20% and 14%
  Population Healthy Nuclei (%): 70% and 77%
  Population Hoechst High Intensity Objects (%): 1% and 0%
  Population Membrane Permeable-Phenotype (%): 1% and 4%
  Population Mitochondria Different-Phenotype (%): 1% and 5%
  Population Mitotic Cells (%): 21% and 36%
  Population Normal (%): 98% and 99%
  Population Pyknosed Nuclei (%): 8%
  Population Tubulin-Different-Phenotype (%): 1% and 2%
  Total Cell Count: 272 and 137
[1]; [6]
  Population Apoptotic (%): 80% and 81%
  Population Fragmented Nuclei (%): 13% and 15%
  Population Healthy Nuclei (%): 79% and 77%
  Population Hoechst High Intensity Objects (%): 3% and 0%
  Population Membrane Permeable-Phenotype (%): 3% and 8%
  Population Mitochondria Different-Phenotype (%): 3% and 1%
  Population Mitotic Cells (%): 20% and 18%
  Population Normal (%): 96% and 99%
  Population Pyknosed Nuclei (%): 7% and 6%
  Population Tubulin-Different-Phenotype (%): 1% and 3%
  Total Cell Count: 365 and 164
[1]; [7]
  Population Apoptotic (%): 89% and 85%
  Population Fragmented Nuclei (%): 14% and 16%
  Population Healthy Nuclei (%): 75% and 72%
  Population Hoechst High Intensity Objects (%): 2% and 1%
  Population Membrane Permeable-Phenotype (%): 3% and 5%
  Population Mitochondria Different-Phenotype (%): 1% and 3%
  Population Mitotic Cells (%): 10% and 15%
  Population Normal (%): 97% and 98%
  Population Pyknosed Nuclei (%): 9% and 10%
  Population Tubulin-Different-Phenotype (%): 1% and 4%
  Total Cell Count: 403 and 190
[1]; [8]
  Population Apoptotic (%): 90% and 81%
  Population Fragmented Nuclei (%): 15% and 12%
  Population Healthy Nuclei (%): 77% and 78%
  Population Hoechst High Intensity Objects (%): 1% and 0%
  Population Membrane Permeable-Phenotype (%): 4% and 7%
  Population Mitochondria Different-Phenotype (%): 3% and 1%
  Population Mitotic Cells (%): 10% and 18%
  Population Normal (%): 98% and 100%
  Population Pyknosed Nuclei (%): 7% and 9%
  Population Tubulin-Different-Phenotype (%): 2% and 3%
  Total Cell Count: 554 and 238
[2]; [3]
  Population Apoptotic (%): 44% and 58%
  Population Fragmented Nuclei (%): 12% and 18%
  Population Healthy Nuclei (%): 73% and 59%
  Population Hoechst High Intensity Objects (%): 4% and 1%
  Population Membrane Permeable-Phenotype (%): 0% and 7%
  Population Mitochondria Different-Phenotype (%): 1%
  Population Mitotic Cells (%): 56% and 41%
  Population Normal (%): 95% and 98%
  Population Pyknosed Nuclei (%): 13% and 21%
  Population Tubulin-Different-Phenotype (%): 27% and 37%
  Total Cell Count: 189 and 113
[2]; [4]
  Population Apoptotic (%): 50% and 26%
  Population Fragmented Nuclei (%): 13% and 20%
  Population Healthy Nuclei (%): 66% and 59%
  Population Hoechst High Intensity Objects (%): 1% and 7%
  Population Membrane Permeable-Phenotype (%): 2% and 0%
  Population Mitochondria Different-Phenotype (%): 2% and 7%
  Population Mitotic Cells (%): 50% and 73%
  Population Normal (%): 98% and 92%
  Population Pyknosed Nuclei (%): 20%
  Population Tubulin-Different-Phenotype (%): 22% and 33%
  Total Cell Count: 203 and 119
[2]; [5]
  Population Apoptotic (%): 68% and 33%
  Population Fragmented Nuclei (%): 12% and 27%
  Population Healthy Nuclei (%): 73% and 49%
  Population Hoechst High Intensity Objects (%): 2% and 4%
  Population Membrane Permeable-Phenotype (%): 2% and 6%
  Population Mitochondria Different-Phenotype (%): 2% and 1%
  Population Mitotic Cells (%): 32% and 66%
  Population Normal (%): 97% and 95%
  Population Pyknosed Nuclei (%): 13% and 22%
  Population Tubulin-Different-Phenotype (%): 25% and 44%
  Total Cell Count: 183 and 123
